Measured values from ChEMBL document CHEMBL4028914, “Structure-Based Design of 6-Chloro-4-aminoquinazoline-2-carboxamide Derivatives as Potent and Selective p21-Activated Kinase 4 (PAK4) Inhibitors” (J Med Chem, 2018).

What was measured:
CYP2C9 = CYP2C9 (Homo sapiens, UniProt P11712); experiment: Inhibition of CYP2C9 in human liver microsomes at 10 uM using diclofenac as substrate preincubated for 10 mins followed by NADPH addition measured after 10 mins by LC-MS/MS method; type: ADME; conditions: probe diclofenac
Chain of CYP2C9 (P11712 whole entry, canonical isoform): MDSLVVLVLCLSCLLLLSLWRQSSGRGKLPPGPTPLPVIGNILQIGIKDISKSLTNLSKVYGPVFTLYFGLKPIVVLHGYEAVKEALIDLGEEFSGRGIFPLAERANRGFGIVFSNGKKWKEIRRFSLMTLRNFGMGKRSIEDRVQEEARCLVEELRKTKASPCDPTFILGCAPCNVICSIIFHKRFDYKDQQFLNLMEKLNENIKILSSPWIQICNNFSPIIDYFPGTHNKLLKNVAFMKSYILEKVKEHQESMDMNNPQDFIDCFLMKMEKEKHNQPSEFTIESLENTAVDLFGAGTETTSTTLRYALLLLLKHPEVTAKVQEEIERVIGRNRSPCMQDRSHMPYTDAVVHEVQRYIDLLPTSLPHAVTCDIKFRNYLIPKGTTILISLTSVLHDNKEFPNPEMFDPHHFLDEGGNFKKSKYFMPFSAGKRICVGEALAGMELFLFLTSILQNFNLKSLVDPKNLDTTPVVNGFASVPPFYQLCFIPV
In short: (§1)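 Each CYP isoform was tested at 10 μM compound. Positive controls: α-naphthoflavone (CYP1A2), sulfaphenazole (CYP2C9), ticlopidine (CYP2C19), quinidine (CYP2D6), ketoconazole (CYP3A4).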

CYP3A4 = CYP3A4 (Homo sapiens, UniProt P08684); experiment: Inhibition of CYP3A4 in human liver microsomes at 10 uM using midozolam as substrate preincubated for 10 mins followed by NADPH addition measured after 10 mins by LC-MS/MS method; type: ADME; conditions: probe midozolam; in short: as §1
Chain of CYP3A4 (P08684 whole entry): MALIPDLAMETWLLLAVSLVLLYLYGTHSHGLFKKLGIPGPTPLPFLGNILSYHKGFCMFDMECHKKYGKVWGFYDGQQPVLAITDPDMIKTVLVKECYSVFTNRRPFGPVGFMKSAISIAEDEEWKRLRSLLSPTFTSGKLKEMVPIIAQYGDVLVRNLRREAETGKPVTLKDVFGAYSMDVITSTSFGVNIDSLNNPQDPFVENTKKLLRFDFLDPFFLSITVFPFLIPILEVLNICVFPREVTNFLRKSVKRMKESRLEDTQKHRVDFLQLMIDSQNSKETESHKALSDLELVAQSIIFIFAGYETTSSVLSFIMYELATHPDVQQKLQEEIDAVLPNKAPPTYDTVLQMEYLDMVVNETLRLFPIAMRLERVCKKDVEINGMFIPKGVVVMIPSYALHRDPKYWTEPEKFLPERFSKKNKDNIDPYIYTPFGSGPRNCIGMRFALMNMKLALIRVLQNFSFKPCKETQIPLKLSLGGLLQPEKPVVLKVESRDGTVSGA

[1] = Solubility of the compound in DMSO by UV-metric method; type: physicochemical
[2] = Distribution coefficient, logD of the compound at pH 7.4 by UV-metric method; type: physicochemical; conditions: octanol/water
[3] = molecular target: Voltage-gated inwardly rectifying potassium channel KCNH2 (Homo sapiens, UniProt Q12809); experiment: Inhibition of human ERG by Qpatch assay
Chain of Voltage-gated inwardly rectifying potassium channel KCNH2 (Q12809 whole entry): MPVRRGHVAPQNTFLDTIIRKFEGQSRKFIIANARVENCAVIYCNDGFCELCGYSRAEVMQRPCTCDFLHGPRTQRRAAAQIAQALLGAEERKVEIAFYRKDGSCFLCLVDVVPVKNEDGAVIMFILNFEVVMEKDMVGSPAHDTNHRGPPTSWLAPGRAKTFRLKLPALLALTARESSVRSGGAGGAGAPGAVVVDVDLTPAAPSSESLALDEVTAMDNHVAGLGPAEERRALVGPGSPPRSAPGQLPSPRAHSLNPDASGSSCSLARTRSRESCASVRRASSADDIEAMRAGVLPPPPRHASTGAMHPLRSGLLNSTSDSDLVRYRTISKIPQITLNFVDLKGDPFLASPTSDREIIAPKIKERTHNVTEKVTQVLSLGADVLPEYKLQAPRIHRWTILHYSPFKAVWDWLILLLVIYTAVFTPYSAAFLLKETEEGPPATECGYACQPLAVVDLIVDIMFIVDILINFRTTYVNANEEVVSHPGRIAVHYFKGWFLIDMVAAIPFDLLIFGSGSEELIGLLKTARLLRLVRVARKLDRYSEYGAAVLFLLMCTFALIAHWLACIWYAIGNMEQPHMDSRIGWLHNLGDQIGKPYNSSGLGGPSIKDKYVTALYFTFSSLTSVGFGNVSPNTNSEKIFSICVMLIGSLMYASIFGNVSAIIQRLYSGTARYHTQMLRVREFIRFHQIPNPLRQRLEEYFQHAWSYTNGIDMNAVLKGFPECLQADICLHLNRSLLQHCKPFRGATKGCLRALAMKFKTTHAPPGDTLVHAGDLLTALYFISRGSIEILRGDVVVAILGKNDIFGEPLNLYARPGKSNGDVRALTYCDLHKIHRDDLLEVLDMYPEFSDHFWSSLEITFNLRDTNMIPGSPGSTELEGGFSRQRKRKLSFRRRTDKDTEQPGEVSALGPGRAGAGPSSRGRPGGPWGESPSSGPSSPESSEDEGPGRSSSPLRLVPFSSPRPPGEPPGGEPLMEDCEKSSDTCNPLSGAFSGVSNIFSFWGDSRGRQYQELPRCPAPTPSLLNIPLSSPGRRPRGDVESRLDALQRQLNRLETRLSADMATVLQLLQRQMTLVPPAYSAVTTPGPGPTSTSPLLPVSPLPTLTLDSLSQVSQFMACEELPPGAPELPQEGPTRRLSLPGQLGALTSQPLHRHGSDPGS
In short: (§2)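 hERG current was recorded by automated patch clamp (Qpatch 16×) in CHO cells expressing hERG.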

CYP2C19 = CYP2C19 (Homo sapiens, UniProt P33261); experiment: Inhibition of CYP2C19 in human liver microsomes at 10 uM using S-mephenytoin as substrate preincubated for 10 mins followed by NADPH addition measured after 10 mins by LC-MS/MS method; type: ADME; conditions: probe S-mephenytoin; in short: as §1
Chain of CYP2C19 (P33261 whole entry): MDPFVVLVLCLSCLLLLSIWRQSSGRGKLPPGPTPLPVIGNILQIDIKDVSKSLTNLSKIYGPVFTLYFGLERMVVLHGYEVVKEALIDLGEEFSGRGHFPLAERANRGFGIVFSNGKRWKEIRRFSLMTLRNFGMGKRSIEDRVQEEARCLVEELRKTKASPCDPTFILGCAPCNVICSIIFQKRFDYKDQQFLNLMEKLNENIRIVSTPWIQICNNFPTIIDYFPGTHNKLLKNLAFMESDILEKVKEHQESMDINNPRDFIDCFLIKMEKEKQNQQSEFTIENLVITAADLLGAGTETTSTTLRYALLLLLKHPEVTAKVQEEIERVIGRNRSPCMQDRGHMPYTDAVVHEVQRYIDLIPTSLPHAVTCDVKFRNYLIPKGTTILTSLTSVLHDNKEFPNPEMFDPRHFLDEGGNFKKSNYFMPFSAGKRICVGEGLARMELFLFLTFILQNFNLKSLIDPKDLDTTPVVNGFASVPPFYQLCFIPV

[4] = Stability in rat liver microsomes assessed as compound remaining at 1 uM preincubated for 10 mins followed by NADPH addition measured after 1 hr by LC-MS/MS method; type: ADME, microsome; conditions: read-out: Stability
CYP2D6 = CYP2D6 (Homo sapiens, UniProt P10635); experiment: Inhibition of CYP2D6 in human liver microsomes at 10 uM using dextromethorphan as substrate preincubated for 10 mins followed by NADPH addition measured after 10 mins by LC-MS/MS method; type: ADME; conditions: probe dextromethorphan; in short: as §1
Chain of CYP2D6 (P10635 whole entry): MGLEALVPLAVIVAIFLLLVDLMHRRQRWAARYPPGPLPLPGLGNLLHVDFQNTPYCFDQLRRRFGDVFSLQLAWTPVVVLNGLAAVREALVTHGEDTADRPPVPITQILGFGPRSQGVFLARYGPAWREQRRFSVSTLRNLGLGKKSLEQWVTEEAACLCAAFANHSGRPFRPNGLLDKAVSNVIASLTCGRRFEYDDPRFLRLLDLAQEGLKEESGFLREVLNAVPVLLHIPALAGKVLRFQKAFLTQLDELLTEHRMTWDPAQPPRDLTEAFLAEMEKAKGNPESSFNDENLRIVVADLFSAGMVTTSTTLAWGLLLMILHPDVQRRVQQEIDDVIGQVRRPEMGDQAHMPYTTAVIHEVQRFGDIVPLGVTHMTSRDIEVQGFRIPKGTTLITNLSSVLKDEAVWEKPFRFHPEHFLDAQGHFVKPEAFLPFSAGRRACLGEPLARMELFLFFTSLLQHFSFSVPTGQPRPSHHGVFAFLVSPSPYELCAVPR

[5] = Intrinsic clearance in human liver at 1 uM measured after 1 hr by LC-MS/MS method; type: ADME, tissue-based; conditions: read-out: CLH
[6] = Partition coefficient, log P of the compound by UV-metric method; type: physicochemical; conditions: octanol/water
[7] = AUC (0 to infinity) in Sprague-Dawley rat at 2 mg/kg, iv by LC-MS/MS method; type: ADME, organism-based; set-up: dose 2 mg/kg, route intravenous, time infinity; conditions: in vivo
In short: (§3)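 Single intravenous dose of 2 mg/kg given to Sprague-Dawley rats. Values are the mean ± SD of three independent determinations.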

[8] = Dissociation constant, pKa of compound; type: physicochemical
[9] = Cmax in Sprague-Dawley rat at 2 mg/kg, iv by LC-MS/MS method; type: ADME, organism-based; set-up: dose 2 mg/kg, route intravenous; conditions: in vivo; in short: as §3
[10] = Stability in rat liver microsomes assessed as compound remaining at 1 uM in absence of NADPH regenerating system measured after 1 hr by LC-MS/MS method; type: ADME, microsome; conditions: read-out: Stability
In short: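 Control incubation with rat liver microsomes: buffer replaces the NADPH regenerating system for the whole 60 min incubation. Read-out is percent of parent compound remaining.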

[11] = Aqueous solubility of the compound at pH 2.0 by UV-metric method; type: physicochemical
[12] = Initial concentration in Sprague-Dawley rat at 2 mg/kg, iv by LC-MS/MS method; type: ADME, organism-based; conditions: in vivo; in short: as §3
CYP1A2 = molecular target: T1, CYP1A2 (Homo sapiens, UniProt P05177); experiment: Inhibition of CYP1A2 in human liver microsomes at 10 uM using phenacetin as the substrate preincubated for 10 mins followed by NADPH addition measured after 10 mins by LC-MS/MS method; type: ADME; conditions: probe phenacetin; in short: as §1
T1 sequence (P05177 whole entry): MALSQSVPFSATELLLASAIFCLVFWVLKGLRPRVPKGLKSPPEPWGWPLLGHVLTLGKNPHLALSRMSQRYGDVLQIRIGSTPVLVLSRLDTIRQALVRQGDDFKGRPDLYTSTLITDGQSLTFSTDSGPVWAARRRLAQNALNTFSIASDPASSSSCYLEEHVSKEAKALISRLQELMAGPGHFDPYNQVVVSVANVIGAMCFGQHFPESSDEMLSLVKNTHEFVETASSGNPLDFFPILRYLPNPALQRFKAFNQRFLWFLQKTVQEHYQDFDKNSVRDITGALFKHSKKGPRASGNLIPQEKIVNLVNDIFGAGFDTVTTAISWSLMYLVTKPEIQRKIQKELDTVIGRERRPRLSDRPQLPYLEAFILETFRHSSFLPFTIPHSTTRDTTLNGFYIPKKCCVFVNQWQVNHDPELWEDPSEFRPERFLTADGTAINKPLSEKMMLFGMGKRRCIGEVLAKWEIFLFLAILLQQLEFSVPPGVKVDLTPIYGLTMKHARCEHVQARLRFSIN

[13] = Stability in Sprague-Dawley rat blood plasma assessed as compound remaining at 2 uM measured after 60 mins by LC-MS/MS method; type: ADME, cell-free; conditions: read-out: Stability
[14] = Half life in human liver microsomes at 1 uM preincubated for 10 mins followed by NADPH addition measured after 1 hr by LC-MS/MS method; type: ADME, microsome
[15] = Half life in rat liver microsomes at 1 uM preincubated for 10 mins followed by NADPH addition measured after 1 hr by LC-MS/MS method; type: ADME, microsome
[16] = Clearance in Sprague-Dawley rat at 2 mg/kg, iv by LC-MS/MS method; type: ADME, organism-based; conditions: in vivo; in short: as §3
[17] = AUC (0 to t) in Sprague-Dawley rat at 2 mg/kg, iv by LC-MS/MS method; type: ADME, organism-based; conditions: in vivo; in short: as §3
[18] = Stability in human liver microsomes assessed as compound remaining at 1 uM preincubated for 10 mins followed by NADPH addition measured after 1 hr by LC-MS/MS method; type: ADME, microsome; conditions: read-out: Stability
[19] = Aqueous solubility of the compound at pH 7.4 by UV-metric method; type: physicochemical
[20] = Intrinsic clearance in rat liver microsomes at 1 uM measured after 1 hr by LC-MS/MS method; type: ADME, microsome; conditions: read-out: CLH
[21] = Volume of distribution at steady state in Sprague-Dawley rat at 2 mg/kg, iv by LC-MS/MS method; type: ADME, organism-based; conditions: in vivo, read-out: Vdss
In short: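 Sprague-Dawley rats receive a single intravenous dose of 2 mg/kg. Pharmacokinetic parameters derived are C0, clearance, Vss, T1/2, AUC(0−t) and AUC(0−∞). Values are averages of three independent determinations, reported as mean ± SD.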

[22] = Stability in human liver microsomes assessed as compound remaining at 1 uM in absence of NADPH regenerating system measured after 1 hr by LC-MS/MS method; type: ADME, microsome; conditions: read-out: Stability
In short: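 Liver microsomal incubation ran for 60 min without the NADPH regenerating system, which was replaced by buffer. Read-out was percent compound remaining.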

[23] = Intrinsic clearance in human liver microsomes at 1 uM measured after 1 hr by LC-MS/MS method; type: ADME, microsome; conditions: read-out: CLH
[24] = Half life in Sprague-Dawley rat at 2 mg/kg, iv by LC-MS/MS method; type: ADME, organism-based; conditions: in vivo; in short: as §3
[25] = Stability in Sprague-Dawley rat blood plasma assessed as compound remaining at 2 uM measured after 120 mins by LC-MS/MS method; type: ADME, cell-free; conditions: read-out: Stability
hERG (KCNH2) = hERG (KCNH2) (Homo sapiens, UniProt Q12809); experiment: Inhibition of human ERG at 40 uM by Qpatch assay relative to control; in short: as §2
Chain of hERG (KCNH2) (Q12809 whole entry): as the sequence (Q12809 whole entry) above

[26] = Intrinsic clearance in rat liver at 1 uM measured after 1 hr by LC-MS/MS method; type: ADME, tissue-based; conditions: read-out: CLH

inhibition at 10 min, 10 µM (CYP2C9): 15.1%
inhibition at 10 min, 10 µM (CYP3A4): 2.3%
solubility [1]: > 30 mM
logD [2]: 1.9
inhibition at 10 min, 10 µM (CYP2C19): 12.2%
remaining at 1 h, 1 µM [4]: 36.9%
inhibition at 10 min, 10 µM (CYP2D6): 1.8%
CLint scaled at 1 µM [5]: 25.8 mL/min/kg
logP [6]: 2.54
AUC(0-inf) [7]: 472 ng·h/mL
pKa [8]: 7.93
Cmax [9]: 736 ng/mL
remaining at 1 h, 1 µM [10]: 97%
solubility [11]: > 10000 µg/mL
C0 [12]: 736 ng/mL
inhibition at 10 min, 10 µM (CYP1A2): 17.2%
remaining at 1 h, 2 µM [13]: 110%
half-life at 1 µM [14]: 48.4 min
half-life at 1 µM [15]: 41.8 min
clearance [16]: 70.7 mL/min/kg
AUC(0-t) [17]: 465 ng·h/mL
remaining at 1 h, 1 µM [18]: 41.9%
solubility [19]: > 10000 µg/mL
microsomal CLint at 1 µM [20]: 33.2 µL/min/mg
Vd [21]: 6.43 L/kg
remaining at 1 h, 1 µM [22]: 103%
microsomal CLint at 1 µM [23]: 28.7 µL/min/mg
half-life [24]: 87.6 min
remaining at 2 h, 2 µM [25]: 115%
CLint scaled at 1 µM [26]: 59.7 mL/min/kg
Compound: C[C@@H]1CN(C(=O)c2nc(Nc3cc(C4CC4)[nH]n3)c3cc(Cl)ccc3n2)CCN1.Cl
IC50 [3]: > 40 µM
inhibition at 40 µM (hERG (KCNH2)): 42%
